The species entered for assay [1] is Sus scrofa. Nature of the assay: Inhibition of H+/K+ ATPase in pig stomach at 1 uM. The format is tissue-based. The essentials:
(§1)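 Enzyme from hog fundic mucosa: vesicles were isolated by differential and sucrose/Ficoll gradient centrifugation, lyophilized, resuspended in water, kept at -80° and used within 2–3 weeks. The 1 ml assay held 10 µg vesicle protein, 3 mM MgSO₄, 3 mM ATP and 40 mM Tris/HCl pH 7.4, ±15 mM KCl. Inorganic phosphate was the read-out, and H⁺,K⁺-ATPase activity was taken as the K⁺-dependent difference.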

For assay [2], the species on record is Sus scrofa. Briefly: Inhibition of H+/K+ ATPase in pig stomach at 10 uM. In kind it is tissue-based. The essentials: as §1
Assay [3] is filed under the species Sus scrofa. Briefly: Inhibition of H+/K+ ATPase in pig stomach at 100 uM. In kind it is tissue-based. The essentials:
as §1

A short description of assay [4]: Inhibition of H+/K+ ATPase in pig stomach. The format is tissue-based, Sus scrofa. The essentials:
as §1

Each structure is given as a SMILES string. Values joined by “and” are separate entries in the source; they are usually repeats but may differ in a detail not shown here. Equal values may be shown once.

`C[C@]12CC[C@]3(C1)[C@H](CC2=O)C[C@@H](OC(=O)c1ccccc1)[C@H]1[C@](C)(C(=O)O)CCC[C@@]13C`: the inhibition in assay [1] was 7% and -0%; in assay [2], 21% and 14%; in assay [3] it was 62% and 64%.
For `CC(=O)O[C@H]1C[C@@H]2C[C@@H](OC(=O)c3ccccc3)[C@H]3[C@](C)(C(=O)O)CCC[C@]3(C)[C@]23CC[C@@]1(C)C3`, the inhibition in assay [1] was found to be 3%; in assay [2] it was 21%; in assay [3] it was 94%.
As to `COC(=O)[C@]1(C)CCC[C@@]2(C)[C@H]1[C@H](OC(=O)c1ccccc1)C[C@H]1C[C@@H](O)[C@@]3(C)CC[C@]12C3`, the inhibition in assay [1] came out at 12%; in assay [2] it was 59%; in assay [3] it was 64%.
The corresponding values for `CC(=O)OC[C@]1(C)CCC[C@@]2(C)[C@H]1[C@H](O)C[C@H]1C[C@H](OC(C)=O)[C@@]3(C)CC[C@]12C3` are 5%, 40% and 79%.
On the same counts, the results for `COC(=O)[C@]1(C)CCC[C@@]2(C)[C@H]1[C@H](OC(=O)c1ccccc1)C[C@H]1C[C@H](OC(C)=O)[C@@]3(C)CC[C@]12C3` are 49%, 61% and 62%.
On to `C[C@]12CC[C@]3(C1)[C@@H](CC(=O)[C@H]1[C@](C)(C(=O)O)CCC[C@@]13C)CC2=O`, for which the figures for the inhibition in assay [1], in assay [2] and in assay [3] were -1%, 1% and 12%, respectively.
The corresponding values for `C[C@]12CC[C@]3(C1)[C@H](C/C2=N\O)C[C@@H](OC(=O)c1ccccc1)[C@H]1[C@](C)(C(=O)O)CCC[C@@]13C` are 11%, 26% and 80%.
Turning to `COC(=O)[C@]1(C)CCC[C@@]2(C)[C@H]1[C@H](O)C[C@H]1CC(=O)[C@@]3(C)CC[C@]12C3`, the inhibition in assay [1] is -5%; in assay [2], 4%; in assay [3], 52%.
On to `C[C@]12CC[C@]3(C1)[C@@H](C[C@@H](O)[C@H]1[C@](C)(CO)CCC[C@@]13C)C[C@H]2O`, for which the values for the inhibition in assay [2] and in assay [3] were -3% and 7%, respectively.
Take `COC(=O)[C@]1(C)CCC[C@@]2(C)[C@H]1[C@H](OC(=O)c1ccccc1)C[C@H]1C[C@@H](OC(C)=O)[C@@]3(C)CC[C@]12C3`: the inhibition in assay [1] came out at 35%; in assay [2], 58%; in assay [3] it was 61%. This compound also had an IC50 in assay [4] of 3000 nM.
In the case of `CC(=O)O[C@H]1C[C@@H]2C[C@@H](O)[C@H]3[C@](C)(C(=O)O)CCC[C@]3(C)[C@]23CC[C@@]1(C)C3`, the inhibition in assay [1] was 2%; in assay [2], 13%; in assay [3] it was 21%.
On the same counts, the results for `COC(=O)[C@]1(C)CCC[C@@]2(C)[C@H]1[C@H](OC(=O)c1ccccc1)C[C@H]1C/C(=N\O)[C@@]3(C)CC[C@]12C3` are 24%, 67% and 75%.
On the same counts, the results for `COC(=O)[C@]1(C)CCC[C@@]2(C)[C@H]1[C@H](O)C[C@H]1C[C@H](O)[C@@]3(C)CC[C@]12C3` are -2%, 5% and 22%.
The corresponding values for `CC(=O)O[C@@H]1C[C@@H]2C[C@@H](OC(=O)c3ccccc3)[C@H]3[C@](C)(C(=O)O)CCC[C@]3(C)[C@]23CC[C@@]1(C)C3` are 7%, 38% and 98%.
As to `C[C@]12CC[C@]3(C1)[C@@H](C[C@@H](O)[C@H]1[C@](C)(CO)CCC[C@@]13C)C[C@@H]2O`, the inhibition in assay [3] was found to be 24%.
For `COC(=O)[C@]1(C)CCC[C@@]2(C)[C@H]1[C@H](OC(=O)c1ccccc1)C[C@H]1C[C@H](O)[C@@]3(C)CC[C@]12C3`, the results for the inhibition in assay [1], in assay [2] and in assay [3] were 10%, 64% and 68%, respectively.
The corresponding values for `CC(=O)OC[C@]1(C)CCC[C@@]2(C)[C@H]1[C@H](OC(=O)c1ccccc1)C[C@H]1CC(=O)[C@@]3(C)CC[C@]12C3` are 40%, 71% and 72%.
`C[C@]12CC[C@]3(C1)[C@H](CC2=O)C[C@@H](OC(=O)c1ccccc1)[C@H]1[C@@](CO)(C(=O)O)CCC[C@@]13C`: in assay [3], the inhibition stood at 24%.
Take `C[C@]12CC[C@]3(C1)[C@H](C[C@H]2O)C[C@@H](OC(=O)c1ccccc1)[C@H]1[C@](C)(C(=O)O)CCC[C@@]13C`: the inhibition was -4% in assay [1], 3% in assay [2] and 30% in assay [3].
On the same counts, the results for `CC(=O)OC[C@]1(C)CCC[C@@]2(C)[C@H]1[C@H](OC(C)=O)C[C@H]1C[C@H](OC(C)=O)[C@@]3(C)CC[C@]12C3` are 13%, 18% and 57%.
On the same counts, the results for `CC(=O)OC[C@]1(C)CCC[C@@]2(C)[C@H]1[C@H](O)C[C@H]1C[C@@H](OC(C)=O)[C@@]3(C)CC[C@]12C3` are -2%, 33% and 62%.
Take `C[C@]12CC[C@]3(C1)[C@@H](C[C@@H](O)[C@H]1[C@](C)(C(=O)O)CCC[C@@]13C)C[C@@H]2O`: in assay [3], the inhibition was 8%.
Consider `C[C@@]12CC[C@]3(C1)[C@H](CC2=O)C[C@@H](OC(=O)c1ccccc1)[C@H]1[C@](C)(CO)CCC[C@@]13C`, for which the inhibition in assay [1] is -1%; in assay [2], 21%; in assay [3], 45%.
The corresponding values for `CC(=O)O[C@@H]1C[C@H]2CC(=O)[C@@]3(C)CC[C@@]2(C3)[C@@]2(C)CCC[C@@](C)(C(=O)O)[C@H]12` are 1%, 7% and 33%.
Turning to `C[C@]12CC[C@]3(C1)[C@@H](C[C@@H](OC(=O)c1ccccc1)[C@H]1[C@](C)(C(=O)O)CCC[C@@]13C)C[C@@H]2O`, the results for the inhibition in assay [1], in assay [2] and in assay [3] were 1%, 12% and 72%, respectively.
With `COC(=O)[C@]1(C)CCC[C@@]2(C)[C@H]1[C@H](OC(=O)c1ccccc1)C[C@H]1CC(=O)[C@@]3(C)CC[C@]12C3`, the figures for the inhibition in assay [1], in assay [2] and in assay [3] were 36%, 74% and 81%, respectively. For the same compound, it took 3000 nM to reach half-maximal inhibition in assay [4] (IC50).

For the origin of these results see ChEMBL document CHEMBL1158957, “Scopadulciol, an inhibitor of gastric H+, K(+)-ATPase from Scoparia dulcis, and its structure-activity relationships” (J Nat Prod, 1991).
